Assays:
[1] = folding enthalpy; higher = less favourable; fluorescence melt of hairpins on a sequencing array, two-state fit; conditions: sodium 0.088 M
Method in brief: (§1)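 Melting temperature and folding enthalpy were derived from bootstrapped two-state fits. The fitted temperatures were raised by 9.35 °C to agree with UV melts, and four replicates were combined by inverse variance. The underlying data were Cy3 fluorescence images of library hairpins, with annealed Cy3 and quencher oligos, on a sequenced MiSeq flow cell in 50 mM Na-HEPES pH 8.0, 25 mM NaCl, taken in 2.5 °C steps up to 60 °C, normalised to pre-quench Cy3 and to control constructs.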

[2] = melting temperature; fluorescence melt of hairpins on a sequencing array, two-state fit, raised by 9.35 °C to match UV melts; conditions: sodium 0.088 M
Method in brief: as §1

| Sequence | folding enthalpy [1] | Tm [2] |
| --- | --- | --- |
| GCTTCCGAAAGGAGAGC ((((((....))).))) | -22.3 kcal/mol | 49.2 °C |
| GCTCTCACGAAAGTGAGC (((..(((....)))))) | -7.6 kcal/mol | 35.8 °C |
| GCGGTCGAAAGACTCGC ((((((....))).))) | -29 kcal/mol | 54.6 °C |
| GATCAGCAAACTGATC ((((((....)))))) | -32 kcal/mol | 48.2 °C |
| GCACAGCGAAAGCCGAGC ((.(.((....)).).)) | -12.6 kcal/mol | 39.3 °C |
| GCGGGCGAAAGCCCTCGC ((((((....)))..))) | -13.1 kcal/mol | 50 °C |
| GCTATGCGAAAGCAAGGC ((..(((....)))..)) | -18.4 kcal/mol | 42.5 °C |
| GGGTCCGGAAACGGGTCC ((..(((....)))..)) | -27.6 kcal/mol | 50.1 °C |
| GATCACATAAGTGATC ((((((....)))))) | -39.3 kcal/mol | 58.9 °C |
| GCCAGACGAAAGTCCGGC (((.(((....))).))) | -27.6 kcal/mol | 60.1 °C |
| GCCACGCGAAAGCAAGGC (((..((....))..))) | -22.9 kcal/mol | 57.2 °C |
| GATCACTCCAGTGATC ((((((....)))))) | -30.5 kcal/mol | 58.4 °C |
| GTCACGGAAACGTGAC ((((((....)))))) | -34.4 kcal/mol | 69.2 °C |
| GCCTTGCGAAAGCTAGGC ((((.((....)).)))) | -44.4 kcal/mol | 67.2 °C |
| GCTTAGCGAAAGCTTCGC ((..(((....)))..)) | -15 kcal/mol | 42.9 °C |
| GAAGTTGGAAACAACCTC ((.((((....)))).)) | -15 kcal/mol | 27.4 °C |
| GTATGCGAAAGCATCTAC ((((((....)))..))) | -11.3 kcal/mol | 40 °C |
| GAGTTCCCGAAAGGGCTC (((..(((....)))))) | -18.3 kcal/mol | 34.1 °C |
| GATAGAGGAAACCCTATC (((((.(....).))))) | -20.3 kcal/mol | 30.8 °C |
| GAGTGAGGAAACCCACTC (((((.(....).))))) | -33.8 kcal/mol | 44.5 °C |
| GGTACGCGAAAGCGCACC (((.(((....))).))) | -28.6 kcal/mol | 57.6 °C |
| GATCAGATCCTGATC ((((((...)))))) | -37 kcal/mol | 48.2 °C |
| GGGTGGGGAAACTCACCC (((((.(....).))))) | -49.8 kcal/mol | 55.4 °C |

| Sequence | folding enthalpy [1] | Tm [2] |
| --- | --- | --- |
| GATCGGGTGCCGATC ((((((...)))))) | -49.1 kcal/mol | 55.2 °C |
| GAAAGACGAAAGTCTTC (((.(((....)))))) | -12.6 kcal/mol | 44.3 °C |
| GCGTTGCGAAAGCACTGC ((..(((....)))..)) | -18.2 kcal/mol | 46.1 °C |
| GTGCCCGAAAGGGTCAC ((((((....))).))) | -18.1 kcal/mol | 55 °C |
| GCGTACCGAAAGGTCGC (((.(((....)))))) | -36.5 kcal/mol | 63.5 °C |
| GGTGCGCGAAAGCGACC (((.(((....)))))) | -15.3 kcal/mol | 56.7 °C |
| GACAGCGAAAGCTAGTC ((((((....))).))) | -22.6 kcal/mol | 51.2 °C |
| GAGATCCGAAAGGACTC (((.(((....)))))) | -18.9 kcal/mol | 44.2 °C |
| GCGTAGCGAAAGCCGCGC (((..((....))..))) | -16.2 kcal/mol | 61.6 °C |
| GTTGTTGGAAACAATAGC (.(.(((....))).).) | -11.9 kcal/mol | 31.2 °C |
| GGTCTGGGAAACCAGGCC ((.((((....)))).)) | -47.6 kcal/mol | 56.9 °C |
| GGCATCCCGAAAGGGGCC (((..(((....)))))) | -18.9 kcal/mol | 52.3 °C |
| GCTCGGCGAAAGCAGGGC ((.(.((....)).).)) | -14 kcal/mol | 67.7 °C |
| GGTAGAGAAATCTACC ((((((....)))))) | -25.2 kcal/mol | 49.2 °C |
| GGGGTAGGAAACTGTCCC (((..((....))..))) | -25.5 kcal/mol | 36.2 °C |
| GAAAGCGAAAGCTCTTTC ((((((....)))..))) | -16.7 kcal/mol | 38.2 °C |
| GACGATGCGAAAGCAGTC (((..(((....)))))) | -16.9 kcal/mol | 44 °C |
| GCGTAACGAAAGTTCGC (((.(((....)))))) | -36.1 kcal/mol | 55.9 °C |
| GATGTTGGAAACAACACC (.(((((....))))).) | -15.6 kcal/mol | 34.8 °C |
| GGGTCGGGAAACCAACCC ((((.((....)).)))) | -35.2 kcal/mol | 47.1 °C |
| GTTGCTGGAAACAGCAGC (.(((((....))))).) | -26.3 kcal/mol | 54.5 °C |
| GTCCGTGGAAACACGGGC (.(((((....))))).) | -24.1 kcal/mol | 63.8 °C |
| CGATCGGAAACGATTCG ((((((....))).))) | -24.9 kcal/mol | 43.7 °C |

| Sequence | folding enthalpy [1] | Tm [2] |
| --- | --- | --- |
| GTAAGCGAAAGCTTCTAC ((((((....)))..))) | -11.2 kcal/mol | 33.6 °C |
| GACGGCGGAAACGCCACC (..((((....))))..) | -9.98 kcal/mol | 26.9 °C |
| GAATGCCGAAAGGCCTTC (((.(((....))).))) | -17 kcal/mol | 41.3 °C |
| GATCACTCACGTGATC ((((((....)))))) | -41.5 kcal/mol | 55.8 °C |
| GAAAGGCGAAAGCCGTTC (((.(((....))).))) | -11.9 kcal/mol | 46.7 °C |
| GATCTGCACCAGATC ((((((...)))))) | -41.8 kcal/mol | 47.9 °C |
| GACGAAGGAAACTTCGCC (.(((((....))))).) | -16.8 kcal/mol | 43.7 °C |
| CGGCCGGAAACGGTGCCG ((((((....)))..))) | -35.8 kcal/mol | 51.9 °C |
| TGCGGGAAACCGCA (((((....))))) | -15.7 kcal/mol | 66.5 °C |
| GGATTTCGAAAGAATTCC (((.(((....))).))) | -31.1 kcal/mol | 42 °C |
| TAGCTGAAAAGCTA (((((....))))) | -14.6 kcal/mol | 46.9 °C |
| GTATCGGAAACGATAC ((((((....)))))) | -40.4 kcal/mol | 55.5 °C |
| GCCTAGCGAAAGCAAGGC ((((.((....)).)))) | -29.3 kcal/mol | 67.2 °C |
| GCGAGCGGAAACGCTTGC ((.((((....)))).)) | -34.4 kcal/mol | 61.9 °C |
| GGATCGGGAAACCGACCC ((.((((....)))).)) | -31.8 kcal/mol | 47.7 °C |
| GTCGAATCGAAAGATGAC (((..(((....)))))) | -19.9 kcal/mol | 32.6 °C |
| GGCGCCGAAAGGCGTGCC ((((((....)))..))) | -9.73 kcal/mol | 54.2 °C |
| GCCAGGCGAAAGCCGTGC ((..(((....)))..)) | -13.6 kcal/mol | 50 °C |
| GCCGAAGGAAACCTCGGC (((((.(....).))))) | -34.6 kcal/mol | 54.6 °C |
| GCTGCGGGAAACTGCGGC ((.((.(....).)).)) | -47.5 kcal/mol | 51.8 °C |
| GGAGCCGAAAGGCCATCC ((((((....)))..))) | -8.68 kcal/mol | 31.6 °C |
| GTGTAACGAAAGTTTCAC (((.(((....))).))) | -22.9 kcal/mol | 44.9 °C |
| GTCGGCGAAAGCCGGAC ((((((....))).))) | -12.4 kcal/mol | 61.1 °C |

| Sequence | folding enthalpy [1] | Tm [2] |
| --- | --- | --- |
| GATCCCTATTGGGATC ((((((....)))))) | -43.1 kcal/mol | 62.8 °C |
| GGCAGCGAAAGCTTTGCC ((((((....)))..))) | -18.1 kcal/mol | 51.6 °C |
| GGGACTGAAAAGTCCC ((((((....)))))) | -33.7 kcal/mol | 68.3 °C |
| GAGACCCGAAAGGGCCTC (((.(((....))).))) | -28.8 kcal/mol | 58.5 °C |
| GCTGCACGAAAGTGAAGC (((.(((....))).))) | -36 kcal/mol | 60.5 °C |
| GCGTTTTCGAAAGAACGC (((..(((....)))))) | -32 kcal/mol | 49.6 °C |
| GCTGAAGGAAACTTTAGC (((.(((....))).))) | -29.2 kcal/mol | 41.5 °C |
| GGACCCGAAAGGGATCC ((((((....))).))) | -20.8 kcal/mol | 54.2 °C |
| GACCTACCGAAAGGTGTC (((..(((....)))))) | -18 kcal/mol | 30.8 °C |
| GATTACGAAAGTATAATC ((((((....)))..))) | -7.84 kcal/mol | 27.1 °C |
| GGTCTCGCGAAAGCGACC (((..(((....)))))) | -9.72 kcal/mol | 33.2 °C |
| GGGCCACGAAAGTGACCC (((.(((....))).))) | -40.5 kcal/mol | 64.4 °C |
| GCATTAGAAATAATGC ((((((....)))))) | -24.5 kcal/mol | 48.2 °C |
| GATCTGATATCAGATC ((((((....)))))) | -40.1 kcal/mol | 51 °C |
| GCTGGTGGAAACACTGGC ((..(((....)))..)) | -30.1 kcal/mol | 45.9 °C |
| GTTTAAGGAAACTTAAAC (((((((....))))))) | -40.6 kcal/mol | 46.5 °C |
| GTGAATACGAAAGTACAC (((..(((....)))))) | -12.5 kcal/mol | 27.5 °C |
| GGGTGCGCGAAAGCGCCC (((..(((....)))))) | -10.8 kcal/mol | 55.5 °C |
| GGGGAGGGAAACCCCCCC ((((.((....)).)))) | -34.1 kcal/mol | 54.5 °C |
| GTAGGAGGAAACTCCTAC (((((((....))))))) | -38 kcal/mol | 57.5 °C |
| GCCAGAGGAAACTTTGGC ((((.((....)).)))) | -32.8 kcal/mol | 47.4 °C |
| GGTAGACGAAAGTCCACC (((.(((....))).))) | -23.8 kcal/mol | 46.3 °C |
| GGGACAACGAAAGTTCCC (((..(((....)))))) | -22.4 kcal/mol | 39.4 °C |
